Measured values: ChEMBL document CHEMBL1122206, “Use of adenine nucleotide derivatives to assess the potential of exo-active-site-directed reagents as species- or isozyme-specific enzyme inactivators. 5. Interactions of adenosine 5'-triphosphate derivatives with rat pyruvate kinases, Escherichia coli thymidine kinase, and yeast and rat …” (1982)

Experiments:
[1] = target: T1, Hexokinase-1 (Rattus norvegicus) (UniProt P05708); experiment: Time dependent inhibition of Hexokinase type I activity after 6 h, at 22 degrees celsius, at 5 mM compound
T1 sequence (whole entry): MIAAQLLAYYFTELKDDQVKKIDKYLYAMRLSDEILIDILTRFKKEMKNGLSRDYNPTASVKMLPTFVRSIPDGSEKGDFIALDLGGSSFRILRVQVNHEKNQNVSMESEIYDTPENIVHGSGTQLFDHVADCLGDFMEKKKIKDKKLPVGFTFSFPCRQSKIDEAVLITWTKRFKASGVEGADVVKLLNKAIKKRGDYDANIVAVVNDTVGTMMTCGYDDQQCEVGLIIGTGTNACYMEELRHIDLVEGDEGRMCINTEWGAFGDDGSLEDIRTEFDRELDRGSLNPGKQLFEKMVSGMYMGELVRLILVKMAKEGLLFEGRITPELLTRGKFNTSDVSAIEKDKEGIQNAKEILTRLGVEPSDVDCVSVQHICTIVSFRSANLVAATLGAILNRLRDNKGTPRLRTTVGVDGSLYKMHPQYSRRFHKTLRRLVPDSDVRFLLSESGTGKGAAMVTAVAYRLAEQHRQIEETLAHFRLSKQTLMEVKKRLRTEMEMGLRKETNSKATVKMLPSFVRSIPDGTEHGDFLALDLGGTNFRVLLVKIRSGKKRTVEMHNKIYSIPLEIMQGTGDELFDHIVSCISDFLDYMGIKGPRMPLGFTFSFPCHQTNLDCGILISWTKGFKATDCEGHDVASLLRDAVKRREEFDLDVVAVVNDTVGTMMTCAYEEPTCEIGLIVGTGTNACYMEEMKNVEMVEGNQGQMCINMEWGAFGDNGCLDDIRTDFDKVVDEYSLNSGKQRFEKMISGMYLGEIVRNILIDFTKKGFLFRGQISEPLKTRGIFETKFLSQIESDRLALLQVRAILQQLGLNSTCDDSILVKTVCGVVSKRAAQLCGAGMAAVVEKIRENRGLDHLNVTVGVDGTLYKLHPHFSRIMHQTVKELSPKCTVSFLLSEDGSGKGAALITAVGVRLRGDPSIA

[2] = target: T2, Hexokinase-2 (Rattus norvegicus) (UniProt P27881); experiment: Time dependent inhibition of hexokinase 2 activity after 6 h, at 5 mM compound
T2 sequence (whole entry): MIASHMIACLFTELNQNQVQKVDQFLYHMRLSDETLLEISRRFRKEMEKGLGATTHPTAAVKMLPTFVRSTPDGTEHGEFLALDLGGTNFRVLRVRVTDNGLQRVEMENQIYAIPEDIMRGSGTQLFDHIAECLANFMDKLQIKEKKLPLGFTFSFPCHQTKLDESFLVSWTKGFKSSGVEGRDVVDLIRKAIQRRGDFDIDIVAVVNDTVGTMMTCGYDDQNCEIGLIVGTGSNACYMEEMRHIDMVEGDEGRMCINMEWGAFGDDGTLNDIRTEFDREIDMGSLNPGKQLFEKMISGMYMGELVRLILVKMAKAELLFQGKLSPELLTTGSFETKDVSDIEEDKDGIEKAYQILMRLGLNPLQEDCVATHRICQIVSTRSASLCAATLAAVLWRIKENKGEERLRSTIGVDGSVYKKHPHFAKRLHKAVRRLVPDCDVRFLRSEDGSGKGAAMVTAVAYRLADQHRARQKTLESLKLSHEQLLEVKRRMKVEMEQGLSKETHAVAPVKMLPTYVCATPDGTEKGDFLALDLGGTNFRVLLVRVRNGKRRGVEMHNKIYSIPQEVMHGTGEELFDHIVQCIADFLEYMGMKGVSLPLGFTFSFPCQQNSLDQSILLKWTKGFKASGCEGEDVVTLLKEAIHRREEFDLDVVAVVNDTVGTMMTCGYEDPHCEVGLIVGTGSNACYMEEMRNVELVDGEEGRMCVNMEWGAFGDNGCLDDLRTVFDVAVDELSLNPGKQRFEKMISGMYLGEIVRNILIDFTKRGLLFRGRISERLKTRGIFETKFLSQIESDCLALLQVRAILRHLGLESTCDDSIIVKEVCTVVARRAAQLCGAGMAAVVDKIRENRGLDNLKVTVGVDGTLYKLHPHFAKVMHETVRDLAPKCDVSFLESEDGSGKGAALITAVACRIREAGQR

[3] = Tested for the velocity of 2.8 mM compound relative to that of 2.8 mM MgATP in the assay
Procedure, shortened: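 E. coli TK substrate test. 0.5 h after adding inhibitor, the mixture was diluted to 2.8 mM derivative in thymidine assay medium without ATP and with 1.42 mM MnCl2. Incubated 15 min at 37 °C, in the linear range. [14C]TMP formed was compared with that from 2.8 mM ATP under the same conditions.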

[4] = target: Thymidine kinase (Escherichia coli) (UniProt P23331); experiment: Compound was tested for the initial inhibition of thymidine kinase by 1.4 mM compound in the presence of 5.7 mM ATP in Escherichia coli
[5] = target: T3, Hexokinase-3 (Rattus norvegicus) (UniProt P27926); experiment: Time dependent inhibition of Hexokinase type III activity after 6 h, at 22 degrees celsius, at 5 mM
T3 sequence (whole entry): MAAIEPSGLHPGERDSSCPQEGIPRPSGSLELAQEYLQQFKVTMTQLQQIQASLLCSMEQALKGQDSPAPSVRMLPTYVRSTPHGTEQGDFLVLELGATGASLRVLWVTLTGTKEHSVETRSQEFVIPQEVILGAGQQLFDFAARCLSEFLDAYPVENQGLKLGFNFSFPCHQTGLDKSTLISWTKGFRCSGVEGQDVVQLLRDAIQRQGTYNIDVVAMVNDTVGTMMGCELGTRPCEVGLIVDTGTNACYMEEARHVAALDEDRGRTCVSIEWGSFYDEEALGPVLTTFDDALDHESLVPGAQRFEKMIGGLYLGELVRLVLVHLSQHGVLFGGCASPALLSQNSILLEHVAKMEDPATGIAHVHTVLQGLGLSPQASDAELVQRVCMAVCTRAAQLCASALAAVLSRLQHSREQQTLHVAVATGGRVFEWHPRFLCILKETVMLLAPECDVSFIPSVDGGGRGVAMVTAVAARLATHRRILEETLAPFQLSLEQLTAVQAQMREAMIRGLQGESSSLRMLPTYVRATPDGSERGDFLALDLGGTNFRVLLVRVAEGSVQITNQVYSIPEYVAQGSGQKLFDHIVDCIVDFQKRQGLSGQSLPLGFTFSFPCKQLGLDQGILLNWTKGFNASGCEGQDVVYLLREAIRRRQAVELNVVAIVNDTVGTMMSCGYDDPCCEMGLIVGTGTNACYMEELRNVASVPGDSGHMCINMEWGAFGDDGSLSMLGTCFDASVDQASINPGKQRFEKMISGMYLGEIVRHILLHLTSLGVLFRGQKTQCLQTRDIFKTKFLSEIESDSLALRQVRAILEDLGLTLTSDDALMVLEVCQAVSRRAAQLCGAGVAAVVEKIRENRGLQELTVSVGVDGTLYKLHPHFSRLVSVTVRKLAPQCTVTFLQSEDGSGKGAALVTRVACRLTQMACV

[6] = target: Thymidine kinase (Escherichia coli) (UniProt P23331); experiment: Compound was tested for the lose of thymidine kinase activity after 6 hr, at 0 degrees celsius, with 10 mM ATP derivative. values were expressed in percent
Saccharomyces cerevisiae [7] = experiment: Time dependent inhibition of hexokinase activity after 6 hr, at 22 degrees celsius, with 5 mM ATP derivative in yeast.
[8] = target: T1, Hexokinase-1 (Rattus norvegicus); experiment: Substrate activity for rat hexokinase I as 1:1 Mg complex at 5.0 mM
Procedure, shortened: (§1)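 Hexokinase activity read at 22 °C as A340 change, coupled to glucose-6-phosphate dehydrogenase, in 0.05 M Tris-HCl pH 7.6 with 6.6 mM MgCl2, 10 mM α-D-glucose and 0.93 mM NADP. Donor was 5.0 mM MgATP derivative (1:1 Mg complex) in place of ATP. Yeast HK was isoelectric-focused. Rat HK I and III came from electrofocused liver extract, HK II from dialysed muscle extract.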

Saccharomyces cerevisiae [9] = experiment: Substrate activity against yeast hexokinase as 1:1 Mg complexes at 5.0 mM
Procedure, shortened: as §1

[10] = target: T3, Hexokinase-3 (Rattus norvegicus); experiment: Substrate activity for rat hexokinase III as 1:1 Mg complex at 5.0 mM
Procedure, shortened: as §1

[11] = target: T2, Hexokinase-2 (Rattus norvegicus); experiment: Substrate activity against Rat hexokinase II as 1:1 Mg complex at 5.0 mM
Procedure, shortened: as §1

[12] = target: Thymidine kinase (Escherichia coli) (UniProt P23331); experiment: Compound was tested for the loss of thymidine kinase activity from Escherichia coli after 6 hr at 0 degrees C at 10 mM

Thymidine kinase (Escherichia coli), sequence (P23331 whole entry, looked up): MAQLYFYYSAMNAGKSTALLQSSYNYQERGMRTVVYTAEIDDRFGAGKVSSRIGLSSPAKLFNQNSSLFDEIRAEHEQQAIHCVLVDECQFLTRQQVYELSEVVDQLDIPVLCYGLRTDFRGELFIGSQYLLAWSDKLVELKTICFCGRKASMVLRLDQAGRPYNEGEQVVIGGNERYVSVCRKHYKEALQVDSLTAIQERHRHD

| inhibition [1] [%] | inhibition [2] [%] | Velocity [3] [%] | inhibition [4] [%] | inhibition [5] [%] | inhibition [6] [%] | inhibition (Saccharomyces cerevisiae [7]) [%] | Relative velocity [8] | Relative velocity (Saccharomyces cerevisiae [9]) | Relative velocity [10] | Relative velocity [11] | inhibition [12] [%] | Structure (SMILES) |
| --- | --- | --- | --- | --- | --- | --- | --- | --- | --- | --- | --- | --- |
| 0 | 0 | 53 | 1 | 0 | 0 | 0 |  |  |  |  |  | O=C(CI)NCCC(=O)NCCCCCCNc1ncnc2c1ncn2[C@@H]1O[C@H](COP(=O)(O)OP(=O)(O)OP(=O)(O)O)[C@@H](O)[C@H]1O |
| 0 | 0 | 36 | 0 | 0 | 0 | 0 | 1.3 | 1 | 2.02 | 0.91 |  | O=C(CI)NCCCC(=O)NCCCCCCNc1ncnc2c1ncn2[C@@H]1O[C@H](COP(=O)(O)OP(=O)(O)OP(=O)(O)O)[C@@H](O)[C@H]1O |
|  |  |  |  | 0 |  |  | 1.16 | 0.54 | 1.81 | 0.82 | 0 | Nc1ncnc2c1nc(NCCCCCCCCNC(=O)CI)n2[C@@H]1O[C@H](COP(=O)(O)OP(=O)(O)OP(=O)(O)O)[C@@H](O)[C@H]1O |
| 0 | 0 | > 14 | 8 | 0 | 44 | 0 | 0.63 | 0.94 | 1.02 | 0.43 |  | CN(CCCN(C)C(=O)CCCNc1ncnc2c1ncn2[C@@H]1O[C@H](COP(=O)(O)OP(=O)(O)OP(=O)(O)O)[C@@H](O)[C@H]1O)C(=O)CCCNC(=O)CI |
| 0 |  | 71 |  | 0 | 0 | 0 |  |  |  |  |  | O=C(CI)NCCCCCC(=O)NCCCCNc1ncnc2c1ncn2[C@@H]1O[C@H](COP(=O)(O)OP(=O)(O)OP(=O)(O)O)[C@@H](O)[C@H]1O |
|  |  | 55 | 1 |  | 0 | 0 |  |  |  |  |  | CN(CCCCN(C)c1ncnc2c1ncn2[C@@H]1O[C@H](COP(=O)(O)OP(=O)(O)OP(=O)(O)O)[C@@H](O)[C@H]1O)C(=O)CCCCCCNC(=O)CI |
|  |  | 49 | 5 |  | 0 |  |  |  |  |  |  | CN(CCCCCCN(C)c1ncnc2c1ncn2[C@@H]1O[C@H](COP(=O)(O)OP(=O)(O)OP(=O)(O)O)[C@@H](O)[C@H]1O)C(=O)CCCCCNC(=O)CI |
| 0 |  |  |  | 0 |  | 0 | 1.12 |  | 1.25 | 0.6 |  | CC(=O)NCCCCCCCCNc1ncnc2c1ncn2[C@@H]1O[C@H](COP(=O)(O)OP(=O)(O)OP(=O)(O)O)[C@@H](O)[C@H]1O |
| 0 | 0 | 41 | 12 |  | 0 | 0 |  |  |  |  |  | O=C(CI)NCCCCCCC(=O)NCCCCCCNc1ncnc2c1ncn2[C@@H]1O[C@H](COP(=O)(O)OP(=O)(O)OP(=O)(O)O)[C@@H](O)[C@H]1O |
| 0 | 0 |  |  | 0 |  | 0 |  |  |  |  |  | Nc1ncnc2c1nc(NCCCCCCNC(=O)CI)n2[C@@H]1O[C@H](COP(=O)(O)OP(=O)(O)OP(=O)(O)O)[C@@H](O)[C@H]1O |
| 0 | 0 | > 33 | 0 | 0 | 60 | 0 | 0.88 | 1.2 | 0.93 | 0.35 |  | CN(CCCCN(C)c1ncnc2c1ncn2[C@@H]1O[C@H](COP(=O)(O)OP(=O)(O)OP(=O)(O)O)[C@@H](O)[C@H]1O)C(=O)CCCNC(=O)CI |
| 0 | 0 |  |  | 0 |  |  |  |  |  |  |  | Nc1ncnc2c1nc(NCCNC(=O)CI)n2[C@@H]1O[C@H](COP(=O)(O)OP(=O)(O)OP(=O)(O)O)[C@@H](O)[C@H]1O |
|  |  | 41 |  |  |  |  |  |  |  |  | 0 | CC(=O)NCCCCCC(=O)N(C)CCCCN(C)c1ncnc2c1ncn2[C@@H]1O[C@H](COP(=O)(O)OP(=O)(O)OP(=O)(O)O)[C@@H](O)[C@H]1O |
| 0 | 0 |  |  | 0 |  |  |  |  |  |  |  | Nc1ncnc2c1nc(NCCCCNC(=O)CI)n2[C@@H]1O[C@H](COP(=O)(O)OP(=O)(O)OP(=O)(O)O)[C@@H](O)[C@H]1O |
